Measurements from article PMC3034256 (Chemistry & biology, 2011).

Tests used:
PTP1B = target: T1, PTP1B (Homo sapiens, UniProt P18031); experiment: PTP-catalyzed pNPP hydrolysis, PTP1B; assay type: biochemical
T1 sequence (P18031 1-435): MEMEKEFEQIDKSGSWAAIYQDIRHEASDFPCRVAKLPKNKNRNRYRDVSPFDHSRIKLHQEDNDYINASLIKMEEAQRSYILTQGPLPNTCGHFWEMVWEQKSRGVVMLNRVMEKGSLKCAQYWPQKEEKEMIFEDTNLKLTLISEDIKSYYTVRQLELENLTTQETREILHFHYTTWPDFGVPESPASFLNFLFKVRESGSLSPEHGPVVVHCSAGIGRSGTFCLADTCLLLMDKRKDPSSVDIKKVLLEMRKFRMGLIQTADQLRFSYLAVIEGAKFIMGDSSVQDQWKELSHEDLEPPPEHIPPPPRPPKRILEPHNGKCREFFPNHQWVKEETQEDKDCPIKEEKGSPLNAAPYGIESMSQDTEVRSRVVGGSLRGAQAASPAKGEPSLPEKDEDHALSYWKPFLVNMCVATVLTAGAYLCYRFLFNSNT
How it was run: (§1)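 pNPP hydrolysis was run at 25 °C in 50 mM 3,3-dimethylglutarate, pH 7.0, 1 mM EDTA, ionic strength 0.15 M (NaCl). pNPP was fixed at each enzyme's experimentally determined Km, and reactions were started with enzyme. They were quenched with NaOH and corrected with no-enzyme controls. p-Nitrophenol was read at 405 nm. IC50 was fitted from AI/A0 = IC50/(IC50+[I]).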

Jurkat T cells [1] = experiment: TCR-mediated tyrosine phosphorylation in Jurkat T cells; assay type: cell-based; conditions: 2 h pretreatment (2 µM; TTN 2–4 µM), 10 µg/mL anti-CD3
[2] = system: transduced bone marrow LDMNCs (MIEG3, wild-type SHP2, SHP2/E76K); experiment: Methylcellulose colony assay, GM-CSF-stimulated monocytic differentiation; assay type: cell-based; conditions: 2 µM, GM-CSF 1 ng/mL, 7 days, all cell types
How it was run: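 Transduced, EGFP-sorted bone marrow low-density mononuclear cells were plated at 8000 cells/mL in 0.9% methylcellulose medium (IMDM, 2 mM glutamine, 80 µM β-mercaptoethanol, 30% FBS) with GM-CSF 1 ng/mL, ± 2 µM test compound. Cultures were kept at 37 °C, 5% CO2 for 7 days. Total colonies and CFU-GM vs CFU-M morphology were scored by light microscopy; n=2.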

panel of PTPs = experiment: Screen against a panel of PTPs at 10 µM; assay type: biochemical; conditions: 10 µM compound, pNPP, pH 7, 25 °C
PP2A = conditions: biochemical assays; cited from earlier work
Jurkat T cells [3] = experiment: TCR-mediated ERK1/2 activation in Jurkat T cells; assay type: cell-based; conditions: 2 h pretreatment (2 µM), 10 µg/mL anti-CD3
CD45 = target: T2, CD45 (Homo sapiens, UniProt P08575); experiment: PTP-catalyzed pNPP hydrolysis, CD45; assay type: biochemical
T2 sequence (P08575 26-1306): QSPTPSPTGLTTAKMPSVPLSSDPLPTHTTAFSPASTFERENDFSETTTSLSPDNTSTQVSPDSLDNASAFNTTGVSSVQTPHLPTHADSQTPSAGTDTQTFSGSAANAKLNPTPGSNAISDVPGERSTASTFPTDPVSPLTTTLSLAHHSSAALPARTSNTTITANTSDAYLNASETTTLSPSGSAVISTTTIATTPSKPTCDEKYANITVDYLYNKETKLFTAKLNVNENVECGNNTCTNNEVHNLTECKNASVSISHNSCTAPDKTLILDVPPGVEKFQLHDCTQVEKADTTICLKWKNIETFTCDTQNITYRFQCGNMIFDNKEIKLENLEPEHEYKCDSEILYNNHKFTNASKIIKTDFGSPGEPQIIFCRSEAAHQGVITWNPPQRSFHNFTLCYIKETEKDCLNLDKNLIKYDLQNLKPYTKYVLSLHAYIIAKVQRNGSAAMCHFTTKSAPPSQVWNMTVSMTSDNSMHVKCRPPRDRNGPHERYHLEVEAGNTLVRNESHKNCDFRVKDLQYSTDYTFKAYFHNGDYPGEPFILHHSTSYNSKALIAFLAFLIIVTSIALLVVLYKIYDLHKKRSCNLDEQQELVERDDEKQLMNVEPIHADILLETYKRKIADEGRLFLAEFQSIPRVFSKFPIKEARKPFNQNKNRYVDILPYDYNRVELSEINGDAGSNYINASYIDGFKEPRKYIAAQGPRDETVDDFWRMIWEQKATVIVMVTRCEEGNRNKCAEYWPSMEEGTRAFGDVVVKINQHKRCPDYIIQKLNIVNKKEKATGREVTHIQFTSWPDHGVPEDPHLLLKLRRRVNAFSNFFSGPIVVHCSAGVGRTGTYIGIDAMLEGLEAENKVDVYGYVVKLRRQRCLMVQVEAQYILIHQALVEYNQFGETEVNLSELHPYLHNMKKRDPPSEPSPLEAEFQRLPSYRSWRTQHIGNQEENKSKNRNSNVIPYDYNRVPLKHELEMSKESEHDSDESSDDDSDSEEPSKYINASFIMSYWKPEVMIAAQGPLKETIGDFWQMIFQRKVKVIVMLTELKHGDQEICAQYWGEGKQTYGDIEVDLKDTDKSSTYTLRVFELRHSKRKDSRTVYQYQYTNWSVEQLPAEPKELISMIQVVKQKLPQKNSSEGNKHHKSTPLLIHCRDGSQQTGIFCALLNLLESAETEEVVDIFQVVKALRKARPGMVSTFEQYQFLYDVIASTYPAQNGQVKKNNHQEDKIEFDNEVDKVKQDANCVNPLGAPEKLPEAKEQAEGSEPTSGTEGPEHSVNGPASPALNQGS
How it was run: as §1

SHP2 = target: T3, SHP2 (Homo sapiens, UniProt Q06124); experiment: PTP-catalyzed pNPP hydrolysis, SHP2; assay type: biochemical
T3 sequence (Q06124 262-528): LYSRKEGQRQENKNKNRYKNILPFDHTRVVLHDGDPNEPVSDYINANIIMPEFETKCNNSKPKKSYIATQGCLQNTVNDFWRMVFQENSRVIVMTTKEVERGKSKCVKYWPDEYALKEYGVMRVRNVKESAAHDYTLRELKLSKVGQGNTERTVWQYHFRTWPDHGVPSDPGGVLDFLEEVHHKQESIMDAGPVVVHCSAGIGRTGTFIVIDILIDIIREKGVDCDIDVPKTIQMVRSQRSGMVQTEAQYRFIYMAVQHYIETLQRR
How it was run: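 The SHP2 catalytic domain (residues 262–528) hydrolysed pNPP at 25 °C, pH 7.0 (50 mM 3,3-dimethylglutarate, 1 mM EDTA, ionic strength 0.15 M). Single-point screening used 10 µM final test compound. IC50 was measured at pNPP = Km by A405 after NaOH quench, fitted to AI/A0 = IC50/(IC50+[I]). For Ki and mode, initial rates at inhibitor 0–3 Ki and pNPP 0.2–5× apparent Km were fitted to kinetic equations.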

C=C/C(=C/C(=O)C[C@H](C)C[C@@H](C)CC[C@H](O)[C@H](C)C(=O)C[C@@H](O)[C@H](C)[C@@H](C)OC(=O)C[C@@H](O)C1=C(C)C(=O)OC1=O)CC [TTN, tautomycetin]
IC50 (PTP1B): 41200 ± 4400 nM
effect on TCR-mediated tyrosine phosphorylation (Jurkat T cells [1]): efficiently attenuated
effect on development of CFU-M [2]: reduced in all cells types
inhibition of the rest of the PTP panel (other than SHP2) (panel of PTPs): < 30%
inhibition of PP2A (PP2A): low nM range
effect on TCR-mediated ERK1/2 activation (Jurkat T cells [3]): strongly reduced
IC50 (CD45): > 50000 nM
IC50 (SHP2): 2900 ± 200 nM
Ki (SHP2): 1600 ± 100 nM
reduction of SHP2 activity (SHP2; 10 µM compound, pNPP, pH 7, 25 °C): 80–90%
preference for SHP2 over all PTPs examined (SHP2; from IC50 values): ≥ 5 fold
mode of SHP2 inhibition (SHP2; pNPP hydrolysis, 25 °C, pH 7.0): competitive inhibitors
